# A selection: hits, their analogues and other compounds. The true share with any hit is near 2%.
# CHRM1 PAM – potentiates human M1 receptor response to acetylcholine; CHO-K1 hM1, Fluo-8 calcium fluorescence, ACh EC20; 0% = ACh EC20, 100% = maximal ACh; activation, % at 3 µM; P11229; AID 588819; 0.088% of 360,000 active; in the data active = activation above about 19%, passing the limit was not always enough
# Target sequence (P11229 whole entry, looked up): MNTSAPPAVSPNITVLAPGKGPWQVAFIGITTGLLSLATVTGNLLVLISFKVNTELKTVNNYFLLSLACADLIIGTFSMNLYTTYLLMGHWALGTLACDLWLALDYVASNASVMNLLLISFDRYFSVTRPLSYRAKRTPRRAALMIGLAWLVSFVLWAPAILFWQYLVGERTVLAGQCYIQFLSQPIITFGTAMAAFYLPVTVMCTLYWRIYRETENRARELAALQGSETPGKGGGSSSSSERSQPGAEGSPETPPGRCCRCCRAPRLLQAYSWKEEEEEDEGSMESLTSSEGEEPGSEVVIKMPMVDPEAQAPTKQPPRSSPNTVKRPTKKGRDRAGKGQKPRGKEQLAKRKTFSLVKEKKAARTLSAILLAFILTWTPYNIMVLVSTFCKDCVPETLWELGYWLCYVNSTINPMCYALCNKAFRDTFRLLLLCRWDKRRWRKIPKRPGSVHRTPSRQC
# CHRM1 agonist – agonists of human M1 muscarinic receptor; activation, % at 3 µM; 0.33% of 360,000 active; CHO-K1 hM1, Fluo-8 calcium fluorescence, agonist mode; 0% DMSO, 100% acetylcholine EC100;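 active = activation above the run's mean compound activation plus 3 SD, cut at about 16% in these data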;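 note: peak over basal fluorescence ratio within a 140 s kinetic read after compound addition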
# CHRM5 agonist – agonists of human muscarinic M5 receptor (CHRM5); 0.19% of 360,000 active; activation, % at 3 µM; P08912; CHO-K1 hM5 cells, Fluo-8 calcium fluorescence; 0% DMSO wells, 100% maximal acetylcholine response;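 active = activation above the run's mean over test compounds plus 3 SD, cut at about 23% in these data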;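 note: signal is peak over basal fluorescence ratio across the kinetic read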
# M5 PAM – positive allosteric modulators of human muscarinic M5 receptor | activation, % at 3 µM | CHO-K1 hM5, Fluo-8 calcium, ACh EC20 PAM; 0% = ACh EC20, 100% = ACh EC100 | 0.3% of 360,000 active;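 active = activation above the run cutoff, the mean activation of all test compounds plus 3 SD, cut at about 18% in these data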
#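 System – CHO-K1 hM5 cells · Compound – 3 µM, single dose · Incubation – compound preincubation 140 s before EC20 acetylcholine addition · Technique – Fluo-8 calcium fluorescence · Measure – Max/basal fluorescence ratio as % of EC20–EC100 ACh window · Benchmarks – low control EC20 acetylcholine (0%), high control EC100 acetylcholine (100%) · Replication – singlicate, one well per test compound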
# M5 antag – antagonists of human muscarinic M5 receptor (CHRM5) | CHO-hM5 cells, Fluo-8 calcium fluorescence, ACh EC80 | P08912 | 0.59% of 360,000 active | inhibition, % at 3 µM;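 active = inhibition above a per-plate cutoff, the mean of that plate's test compounds plus 3 SD, cut at about 27% in these data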;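 note: 0% = acetylcholine EC80 with DMSO and 100% = DMSO without agonist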
# CHRM1 antagonist – antagonists of human M1 muscarinic receptor; P11229; CHO-K1 hM1, Fluo-8 calcium fluorescence, ACh EC80 antagonist; inhibition, % at 3 µM; 1.3% of 360,000 active; AID 588852;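 active = percent inhibition above its own plate's cutoff, namely the mean of that plate's compound wells plus 3 SD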;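 note: peak over basal fluorescence ratio during 140 s after agonist addition; 0% = ACh EC80 plus DMSO and 100% = DMSO alone without agonist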
# An asterisk follows results filed as active; . = not tested or not shown.
SMILES,CHRM1 PAM,CHRM1 agonist,CHRM5 agonist,M5 PAM,M5 antag,CHRM1 antagonist
O=C(CNC(=O)c1cnccn1)Nc1ccc(F)c(F)c1F,-2,-1,15,21*,-12,6
CCOC(=O)C1(C)CCN1C(=O)c1ccc2ccccc2c1 (stereo not given),5,-4,3,4,16,-8
CCOC(=O)c1sc2nc(NC(=O)C(C)(C)C)sc2c1C,-19,-5,0,-18,12,32*
Cc1cc(Br)ccc1OCCCCN1CCC(C)CC1,-27,-11,-6,-17,5,53*
O=S(=O)(NC1CCCCC1N1CCCCC1)c1ccccc1 (stereo not given),21,-7,-3,1,9,-14
COc1ccc(N2CCN(C(=O)Cn3nnc(-c4ccc(OC)c(OC)c4)n3)CC2)cc1,1,-1,3,-1,-1,-4
COC(=O)c1ccc2nccnc2c1,-5,-1,2,6,-5,12
CC(=O)NC(c1ccccc1)c1nc(/C=C/c2ccccc2)cs1 (stereo not given),4,-1,0,-8,15,-6
COc1ccccc1NC(=O)CSc1nncn1N,12,0,6,19*,-6,-1
Cc1cn([C@H]2C[C@H](O)[C@@H](CNCC3=Cc4cc(O)ccc4OC3)O2)c(=O)[nH]c1=O,7,-1,0,1,3,-3
O=C(Cn1c(=O)c2cccn2c2cccnc21)N1CCN(c2ccccc2F)CC1,13,0,1,25*,26,14
CC(C)N(CC#CC(O)(c1ccccc1)c1ccccc1)C(C)C,-26,-9,-21,-32,96*,100*
CSc1ccc(CN2CCN(C3CCCC3)C(CCO)C2)cc1 (stereo not given),-26,-9,-15,-1,0,60*
O=S1(=O)C[C@@H](N2CC[C@@H](O)C2)[C@H](COCc2ccccc2)N1,3,-3,-2,2,5,-15
CSCCC(NC(=O)c1ccccc1)C(=O)N/N=C(\C)Cc1ccccc1 (stereo not given),3,-3,-3,-8,4,1
CC(=O)N1CCN(c2ccc(NC(=S)NC(=O)COc3ccc(C(C)(C)C)cc3)cc2)CC1,-9,0,7,-12,24,26
C[C@H](CO)N1C[C@H](C)[C@@H](CN(C)C(=O)Nc2ccccc2)Oc2c(NS(=O)(=O)c3ccccc3)cccc2C1=O,-4,-4,2,-1,10,1
O=C(Nc1ccc(Cl)cc1)Nc1ccccc1NS(=O)(=O)c1cccs1,-26,2,7,-19,44*,34*
Cn1cc2cc([N+](=O)[O-])ccc2n1,1,23*,1,8,-1,4
O=C(CSc1ccc2nnc(-c3ccccc3)n2n1)NCc1ccc2c(c1)OCO2,5,1,2,-2,-5,-14
COc1ccc(/C=N/NC(=O)C(=O)/C=C2\NC3(CCCC3)Cc3ccccc32)cc1,25*,14,-1,-5,-1,-1
Cc1c(CCOC(=O)CC23CC4CC(CC(C4)C2)C3)sc[n+]1Cc1ccccc1,-22,-5,-5,-21,13,99*
N#CC1=C(SCC(=O)NC23CC4CC(CC(C4)C2)C3)NC(=O)C(C#N)C12CCCCC2 (stereo not given),-21,-3,8,-15,29*,27
O=C(Nc1ccc(N2CCN(c3ncccc3C(F)(F)F)CC2)nc1)c1cccs1,-22,1,-10,-32,19,46*
OCCC1CN(Cc2cc3c(cc2Cl)OCO3)CCN1C1CCCC1 (stereo not given),-18,-8,-18,-8,-9,38*
SMILES,CHRM1 PAM,CHRM1 agonist,CHRM5 agonist,M5 PAM,M5 antag,CHRM1 antagonist
COc1cc(/C=C2\SC(=S)N(c3cccnc3)C2=O)ccc1O,1,13,9,-6,12,4
COc1ccccc1C(=O)Oc1ccc(C(C)(C)C)cc1,0,-3,-10,26*,17,-6
Cn1cc(CNC(=O)C2CCC(=O)N(Cc3ccccc3F)C2)cn1 (stereo not given),26*,1,-4,8,-9,-16
CC1(C)N=C(N)NC(=NCCCOc2ccc([N+](=O)[O-])cc2)N1,3,-12,-1,3,-2,5
O=C(NCc1ccncc1)Nc1cccc(Cl)c1,4,-3,-7,2,-5,-8
CCOc1cccc(-c2c(C(=O)N/N=C/c3cccnc3)nnn2-c2nonc2N)c1,8,3,3,3,-6,-15
COc1ccc(Cc2c(N)nc(C)nc2N)cc1,14,-12,-3,4,5,-8
OCC1(CCCc2ccccc2)CCN(Cc2cnc(N3CCOCC3)s2)CC1,-5,19*,1,2,7,6
CC(C)(O)C#Cc1ccc(CN2CCN(Cc3ccsc3)C(CCO)C2)cc1 (stereo not given),-9,-12,-7,-1,1,0
CC1(C)CC(C(CCN(Cc2ccccc2)C(=O)c2ccco2)c2ccc(F)cc2)CCO1 (stereo not given),-19,-3,-3,-19,17,36*
Cc1c(CCOC(=O)C2C3CC4CC(C3)CC2C4)sc[n+]1CC(=O)c1ccc(Br)cc1 (stereo not given),-21,-5,-7,-9,3,39*
COC(=O)C[C@H]1C=C[C@@H](NC(=O)c2ccncc2)[C@@H](CO)O1,.,.,-1,-4,8,.
O=C(CCCCl)N1CCc2[nH]c3ccccc3c2C1,-2,24*,6,-12,2,-17
C#CCOCCOCCOCCNc1nc(N2CCN(C(=O)CCCCCCCCCCNC(=O)[C@H]([C@@H](C)CC)n3cc(CCCCCN)nn3)CC2)nc(N2CCN(C(=O)CCCCCCCCCCNC(=O)[C@H](CCCCN)n3cc(CCCC(=O)O)nn3)CC2)n1,-8,18*,3,-3,6,3
CC(Oc1ccc(C(C)(C)C)cc1)c1ccnc2nc(/N=C/N(C)C)nn12 (stereo not given),-21,-8,-12,-14,2,54*
CCS(=O)(=O)C1=NSC2=NC(=O)/C(=C\c3ccc(OS(=O)(=O)c4ccccc4)c(OC)c3)C(=N)N21,15,-3,-2,29*,20,1
Cc1cc(Cl)c(OCCOCCN2CCC(C)CC2)c(Br)c1,-24,-10,-7,-14,16,55*
CCOC(=O)C1=NOC2(C1)C(=O)Nc1c(Cl)cccc12 (stereo not given),.,.,0,0,-5,.
CCN(CC)CCNC(=O)Cn1ncc2ccccc2c1=O,22,-1,8,20*,-11,-16

# From PubChem BioAssay
